We go through five compounds from PMC5724766 (Bioorganic & medicinal chemistry, 2016).

Test [1] deals with purified human 20S proteasome, tryptic (β2)-like activity (Homo sapiens, UniProt Q99436). In words: 20S proteasome trypsin-like. In kind it is biochemical. In short, it runs like this:
(§1)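 Purified human 20S proteasome (1 nM) in 50 mM Tris-HCl pH 7.5 with 0.03% SDS and 50 μM fluorogenic substrate at 37 °C: Z-LLE-AMC for caspase-like activity, Z-ARR-AMC for trypsin-like activity. Released aminomethylcoumarin read at ex 380/em 460 nm every minute for 30 min. Maximum fluorescence increase per minute gives the specific activity of each sample.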

Another test relates to proteasome. Particulars: cited from earlier work; for pIC50: read-out: IC50, proteasome inhibition.
Test [2] addresses purified human 20S proteasome, caspase (β1)-like activity (Homo sapiens, UniProt P28072). The test can be described thus: 20S proteasome caspase-like. In kind it is biochemical. In short, it runs like this:
as §1

Usually pIC50 stands for −log10 of the IC50, conventionally taken in molar units.

pIC50: −log10 of the molar value.

On to `Cc1cc(C)c2cc(C3=CCCCC3)c(C)nc2c1` [Compound 7, 3-Cyclohexenyl-2,5,7-trimethylquinoline], for which, in test [1], the pIC50 was less than 4.60.
In the case of `Nc1ccc(O)c2ncccc12` [5-AHQ, 5-amino-8-hydroxyquinoline], the negative logarithm of the IC50 (pIC50) in the test on proteasome is 5.30 to 6.22.
In test [2], `Cc1nc2ccc(N3CCCCC3)cc2cc1C1=CCCCC1` [Compound 25, 3-Cyclohexenyl-2-methyl-6-piperidinylquinoline] had a pIC50 of 4.96. Further, the “inhibition of tryptic-like activity (in words)” value in test [1] (purified human 20S proteasome, Suppl. Fig. S6) is “not the tryptic-like activity”.
On to `CCN(CC)CCCC(C)Nc1ccnc2cc(Cl)ccc12` (stereo not drawn) [chloroquine], for which the “proteasome inhibitory activity (in words)” value in the test on proteasome is “millimolar activity”.
Take `O=C1C(Cl)=C(Nc2ccc(S(=O)(=O)Nc3ccccn3)cc2)C(=O)c2ccccc21` [PI-083]: the negative logarithm of the IC50 (pIC50) with proteasome is approximately 6.00.
